Reference: ChEMBL document CHEMBL4229377, “Design, synthesis and bioevaluation of 1,2,3,9-tetrahydropyrrolo[2,1-b]quinazoline-1-carboxylic acid derivatives as potent neuroprotective agents” (Eur J Med Chem, 2018)

Assays:
[1] = system: SH-SY5Y; experiment: Neuroprotective activity against NMDA-induced cell damage in human SH-SY5Y cells assessed as cell viability at 100 uM preincubated for 6 hrs followed by NMDA addition and measured after 30 mins by MTT assay (reference value: 58.7 +/- 2.3%)
[2] = system: SH-SY5Y; experiment: Neuroprotective activity against NMDA-induced cell damage in human SH-SY5Y cells assessed as cell viability at 10 uM preincubated for 6 hrs followed by NMDA addition and measured after 30 mins by MTT assay (reference value: 58.7 +/- 2.3%); assay type: functional; settings: read-out: Activity
[3] = system: SH-SY5Y; experiment: Neuroprotective activity against NMDA-induced cell damage in human SH-SY5Y cells assessed as cell viability at 0.1 uM preincubated for 6 hrs followed by NMDA addition and measured after 30 mins by MTT assay (reference value: 58.7 +/- 2.3%); assay type: functional; settings: read-out: Activity
[4] = system: SH-SY5Y; experiment: Neuroprotective activity against NMDA-induced cell damage in human SH-SY5Y cells assessed as cell viability at 1 uM preincubated for 6 hrs followed by NMDA addition and measured after 30 mins by MTT assay (reference value: 58.7 +/- 2.3%); assay type: functional; settings: read-out: Activity
[5] = Clearance in human liver microsomes at 10 uM preincubated for 10 mins followed by NADPH addition and measured up to 60 mins; assay type: ADME, microsome; settings: read-out: CLH
Procedure, shortened: (§1)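 Human liver microsomes were incubated for 60 min with an NADPH regenerating system to derive T1/2 and CL (µL/min/mg). A no-cofactor sample, with buffer replacing NADPH, was run alongside over 60 min to give % parent remaining.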

[6] = Metabolic stability in human liver microsomes assessed as parent compound remaining at 10 uM after 60 mins in absence of NADPH; assay type: ADME, microsome; settings: read-out: Stability
Procedure, shortened: as §1

[7] = Half life in human liver microsomes at 10 uM preincubated for 10 mins followed by NADPH addition and measured up to 60 mins; assay type: ADME, microsome
Procedure, shortened: as §1

In the case of `N=C(NCc1ccc(O)cc1)[C@@H]1CCC2=Nc3ccccc3CN21`, the Activity [1] is reported as 64.3%, the viability at 10 µM [2] is reported as 70.2% and the viability at 0.1 µM [3] is reported as 61.6%. The viability at 1 µM [4] was 69.2%.
Molecule `O=C(NCCc1ccccc1)[C@@H]1CCC2=Nc3ccccc3CN21` has an Activity [1] of 57.5%, a viability at 10 µM [2] of 80% and a viability at 0.1 µM [3] of 73.7%. The viability at 1 µM [4] was 77.6%.
Molecule `O=C(NCCc1ccc(F)cc1)[C@@H]1CCC2=Nc3ccccc3CN21` has an Activity [1] of 33.5%, a viability at 10 µM [2] of 68.1% and a viability at 0.1 µM [3] of 71.4%. It also gave a viability at 1 µM [4] of 75.4%.
With `O=C(N[C@H](CO)Cc1ccccc1)[C@@H]1CCC2=Nc3ccccc3CN21` the Activity [1] was 72.4%, the viability at 10 µM [2] was 79.6% and the viability at 0.1 µM [3] was 67.1%. For the same molecule, the viability at 1 µM [4] was 82.6%.
For `N=C(NCc1ccccc1)[C@@H]1CCC2=Nc3ccccc3CN21`, the Activity [1] was 66.4%, the viability at 10 µM [2] was 68.8% and the viability at 0.1 µM [3] was 61.6%. For the same molecule, the viability at 1 µM [4] was 68.6%.
`O=C(NCCCc1ccccc1)[C@@H]1CCC2=Nc3ccc(Br)cc3CN21` showed an Activity [1] of 42.2%, a viability at 10 µM [2] of 66.1% and a viability at 0.1 µM [3] of 69.1%. The viability at 1 µM [4] was 76.6%.
`C[C@@H]([C@@H](O)c1ccc(O)cc1)N1CCC(Cc2ccccc2)CC1` [(S)-IFENPRODIL] showed an Activity [1] of 65.1%, a microsomal CLint at 10 µM [5] of 109 µL/min/mg and a remaining at 1 h, 10 µM [6] of 87.3%. It also gave a viability at 10 µM [2] of 79.5%, a viability at 0.1 µM [3] of 71% and a half-life at 10 µM [7] of 12.8 min. The viability at 1 µM [4] was 72.7%.
Molecule `COc1ccc(CNC(=O)[C@@H]2CCC3=Nc4ccccc4CN32)cc1` has an Activity [1] of 64.4%, a viability at 10 µM [2] of 74.1% and a viability at 0.1 µM [3] of 68.1%. The viability at 1 µM [4] was 71.8%.
`O=C(NCCCc1ccccc1)[C@H]1CCC2=Nc3ccc(Br)cc3CN21` showed an Activity [1] of 44.1%, a viability at 10 µM [2] of 65.4% and a viability at 0.1 µM [3] of 58.1%. It also gave a viability at 1 µM [4] of 72.1%.
Work on `O=C(Nc1ccc(O)cc1)[C@H]1CCC2=Nc3ccc(Br)cc3CN21` yielded an Activity [1] of 66%, a viability at 10 µM [2] of 68.3% and a viability at 0.1 µM [3] of 61.7%. The viability at 1 µM [4] was 71.3%.
Work on `O=C(NCCc1ccc(O)cc1)[C@@H]1CCC2=Nc3ccccc3CN21` yielded an Activity [1] of 67.8%, a viability at 10 µM [2] of 81.4% and a viability at 0.1 µM [3] of 67.7%. The viability at 1 µM [4] was 78.1%.
In the case of `O=C(NCc1ccc(O)cc1)[C@@H]1CCC2=Nc3ccc(Br)cc3CN21`, the Activity [1] is reported as 60%, the viability at 10 µM [2] is reported as 76% and the viability at 0.1 µM [3] is reported as 69%. The viability at 1 µM [4] was 73.5%.
For `COc1ccc(CNC(=N)[C@@H]2CCC3=Nc4ccccc4CN32)cc1`, the Activity [1] was 56.9%, the viability at 10 µM [2] was 66.1% and the viability at 0.1 µM [3] was 64.8%. The viability at 1 µM [4] was 65.8%.
For `O=C(NCc1ccc(F)cc1)[C@@H]1CCC2=Nc3ccccc3CN21`, the Activity [1] was 63.2%, the viability at 10 µM [2] was 78.9% and the viability at 0.1 µM [3] was 67.1%. The viability at 1 µM [4] was 72.6%.
Molecule `O=C(NCCc1c[nH]c2ccccc12)[C@@H]1CCC2=Nc3ccccc3CN21` has an Activity [1] of 78.2%, a viability at 10 µM [2] of 80.9% and a viability at 0.1 µM [3] of 66.2%. It also gave a viability at 1 µM [4] of 72%.
`COc1ccc(CCNC(=O)[C@@H]2CCC3=Nc4ccccc4CN32)cc1` gave an Activity [1] of 60%, a viability at 10 µM [2] of 75.1% and a viability at 0.1 µM [3] of 73%. The viability at 1 µM [4] was 81%.
`O=C(OCc1ccccc1)[C@@H]1CCC2=Nc3ccccc3CN21` gave an Activity [1] of 57.4%, a viability at 10 µM [2] of 66.1% and a viability at 0.1 µM [3] of 61%. It also gave a viability at 1 µM [4] of 65.5%.
Work on `O=C(Nc1ccccc1)[C@@H]1CCC2=Nc3ccccc3CN21` yielded an Activity [1] of 54.6%, a viability at 10 µM [2] of 60.4% and a viability at 0.1 µM [3] of 68.7%. For the same molecule, the viability at 1 µM [4] was 71.4%.
With `O=C(NCCc1ccc(O)cc1)[C@H]1CCC2=Nc3ccccc3CN21` the Activity [1] was 68%, the viability at 10 µM [2] was 70.5% and the viability at 0.1 µM [3] was 65.2%. The viability at 1 µM [4] was 80.7%.
